Data set [1] has as its target T1, Glucocorticoid receptor (Rattus norvegicus) (UniProt P06536).
T1 sequence (whole entry): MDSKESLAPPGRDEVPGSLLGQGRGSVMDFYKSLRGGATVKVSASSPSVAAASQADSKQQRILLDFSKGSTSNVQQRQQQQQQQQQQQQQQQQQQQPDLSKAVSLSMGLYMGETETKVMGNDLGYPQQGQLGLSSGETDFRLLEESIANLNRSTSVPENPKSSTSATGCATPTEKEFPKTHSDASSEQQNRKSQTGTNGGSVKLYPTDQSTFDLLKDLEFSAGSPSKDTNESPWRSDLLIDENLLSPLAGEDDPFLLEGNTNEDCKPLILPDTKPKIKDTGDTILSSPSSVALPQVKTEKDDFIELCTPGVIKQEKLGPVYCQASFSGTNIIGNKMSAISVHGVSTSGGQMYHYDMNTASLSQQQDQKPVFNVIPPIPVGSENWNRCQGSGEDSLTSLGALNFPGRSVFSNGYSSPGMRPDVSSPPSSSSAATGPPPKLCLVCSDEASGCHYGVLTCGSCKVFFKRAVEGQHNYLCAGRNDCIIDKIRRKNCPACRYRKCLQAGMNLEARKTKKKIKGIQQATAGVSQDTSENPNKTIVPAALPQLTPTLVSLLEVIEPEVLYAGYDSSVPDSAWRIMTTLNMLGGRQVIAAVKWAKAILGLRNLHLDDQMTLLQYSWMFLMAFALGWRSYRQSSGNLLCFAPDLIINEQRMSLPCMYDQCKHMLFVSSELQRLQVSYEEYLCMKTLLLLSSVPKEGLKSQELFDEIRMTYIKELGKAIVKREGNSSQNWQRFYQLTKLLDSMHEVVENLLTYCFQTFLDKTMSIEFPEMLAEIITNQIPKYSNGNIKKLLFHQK
Description: Antagonist activity at glucocorticoid receptor in rat primary hepatocytes assessed as inhibition of glucocorticoid-induced TAT activity relative to control. The format is cell-based. As to conditions: Hepatocyte. The essentials: (§1)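 Glucocorticoid receptor antagonism was measured as blockade of dexamethasone-induced tyrosine amino transferase (TAT) activity. Cells were rat H4IIEC3 cells or primary hepatocytes from rat or cynomolgus monkey, as the line specifies.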

Data set [2] addresses T2, Glucocorticoid receptor (Homo sapiens, UniProt P04150).
T2 sequence (P04150 whole entry): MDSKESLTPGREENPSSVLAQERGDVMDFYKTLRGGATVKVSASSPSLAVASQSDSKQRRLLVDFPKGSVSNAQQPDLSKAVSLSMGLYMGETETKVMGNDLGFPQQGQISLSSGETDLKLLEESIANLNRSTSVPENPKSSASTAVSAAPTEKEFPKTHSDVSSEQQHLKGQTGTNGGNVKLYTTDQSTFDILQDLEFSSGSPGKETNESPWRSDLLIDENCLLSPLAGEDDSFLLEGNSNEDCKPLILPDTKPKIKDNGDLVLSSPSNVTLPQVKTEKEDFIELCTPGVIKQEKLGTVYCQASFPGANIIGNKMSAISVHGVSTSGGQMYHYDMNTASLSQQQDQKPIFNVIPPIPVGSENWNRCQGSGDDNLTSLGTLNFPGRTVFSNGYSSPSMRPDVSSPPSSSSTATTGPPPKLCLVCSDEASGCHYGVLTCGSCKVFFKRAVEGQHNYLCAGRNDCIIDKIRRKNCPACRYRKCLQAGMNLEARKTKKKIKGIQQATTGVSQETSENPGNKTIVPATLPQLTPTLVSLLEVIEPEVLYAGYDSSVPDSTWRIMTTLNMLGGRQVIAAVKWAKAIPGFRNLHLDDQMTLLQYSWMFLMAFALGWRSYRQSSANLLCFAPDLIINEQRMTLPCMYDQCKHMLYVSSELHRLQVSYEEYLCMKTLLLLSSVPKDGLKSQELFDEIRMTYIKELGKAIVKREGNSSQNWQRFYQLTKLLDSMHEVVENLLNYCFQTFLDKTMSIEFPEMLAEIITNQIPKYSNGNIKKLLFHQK
Description: Antagonist activity at glucocorticoid receptor in human primary hepatocytes assessed as inhibition of glucocorticoid-induced TAT activity. The format is cell-based, Hepatocyte. In a few lines:
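Primary human hepatocytes stimulated with dexamethasone to induce tyrosine amino transferase (TAT) activity. Compounds were tested for their ability to block this dexamethasone effect as a measure of GR antagonism. They were also run without dexamethasone to check for TAT induction, a measure of GR agonism. Read-out was TAT activity, reported as K_i.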

Data set [3] concerns Rattus norvegicus. Description: Reduction in cortisone-induced insulin level in rat at 30 mg/kg, po bid. Format: functional, organism-based. In a few lines: (§2)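 Rats received cortisone 30 mg/kg sc once daily for six days. Test agent was given orally twice daily at 30 mg/kg. Glucose and insulin levels were compared with cortisone-only and no-cortisone controls, with mifepristone at the same oral regimen as positive control.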

The target of data set [4] is T3, Glucocorticoid receptor (Rattus norvegicus, UniProt P06536).
T3 sequence (P06536 whole entry): T1 sequence (whole entry)
Description: Agonist activity at glucocorticoid receptor in rat primary hepatocytes assessed as inhibition of glucocorticoid-induced TAT activity. The format is cell-based, Hepatocyte.

The target in data set [5] is T2, Glucocorticoid receptor. Description: Binding affinity to human recombinant glucocorticoid receptor by fluorescence polarization assay. Background: Polarisation of emitted light reports the rotation of a fluorescent probe.
Data set [6] can be described thus: Oral bioavailability in rat at 5 mg/kg. Format: ADME, organism-based. The following applies: in vivo. In a few lines: (§3)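 Rat pharmacokinetics: oral dosing at 5 mg/kg in 10% DMSO in 0.5% aqueous methyl cellulose. Intravenous dosing at 1 mg/kg in 10% DMSO, 45% PEG400 and 45% propylene glycol. Plasma Cmax was taken after the oral dose and clearance after the iv dose, and oral bioavailability was derived.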

Data set [7] can be described thus: Agonist activity at glucocorticoid receptor in dog primary hepatocytes assessed as […] TAT activity. Format: cell-based. The following applies: Canis lupus familiaris, Hepatocyte.
Data set [8] relates to Rattus norvegicus. Description: Reduction in cortisone-induced glucose level in rat at 30 mg/kg, po bid. Format: functional, organism-based. In a few lines:
as §2

Data set [9] deals with Voltage-gated inwardly rectifying potassium channel KCNH2 (Homo sapiens, UniProt Q12809). Description: Inhibition of human ERG by patch clamp technique. A general note: The patch-clamp technique gives a direct electrical read-out from membranes.
Data set [10] is described as follows: Clearance in rat at 1 mg/kg, iv. Format: ADME, organism-based. As to conditions: in vivo. The essentials: as §3
For data set [11], the system named is Hepatocyte. Description: Antagonist activity at glucocorticoid receptor in cynomolgus monkey primary hepatocytes assessed as inhibition of glucocorticoid-induced TAT activity relative to control. Format: cell-based. The following applies: Macaca fascicularis. The essentials:
as §1

Data set [12] addresses T3, Glucocorticoid receptor. Description: (§4) Antagonist activity at glucocorticoid receptor in rat primary hepatocytes assessed as inhibition of glucocorticoid-induced TAT activity. The format is cell-based, Hepatocyte. In a few lines: as §1
Data set [13] in a line: Cmax in rat at 5 mg/kg, po. The format is ADME, organism-based. Also noted: dose 5 mg/kg, route oral. The following applies: in vivo. The essentials:
as §3

Data set [14] in a line: Antagonist activity at glucocorticoid receptor in cynomolgus monkey primary hepatocytes assessed as inhibition of glucocorticoid-induced TAT activity. The following applies: hepatocyte. The format is cell-based, Macaca fascicularis. In a few lines:
as §1

In data set [15] the test system is Rattus norvegicus. Description: Reduction in olanzapine-induced weight gain in rat at 20 mg/kg, po bid administered for 21 days measured from day 4 of compound dosing. Format: functional, organism-based.
The subject of data set [16] is Hepatocyte. Description: Agonist activity at glucocorticoid receptor in dog primary hepatocytes assessed as […] TAT activity relative to control. Format: cell-based. The following applies: Canis lupus familiaris.
In data set [17] the target is T1, Glucocorticoid receptor (Rattus norvegicus). Description: Agonist activity at glucocorticoid receptor in rat primary hepatocytes assessed as inhibition of glucocorticoid-induced TAT activity relative to control. Format: cell-based. The following applies: Hepatocyte.
For data set [18], the target named is T4, hERG (KCNH2) (Homo sapiens, UniProt Q12809). Description: Inhibition of human ERG at 1 uM by patch clamp technique.
In data set [19] the target is T3, Glucocorticoid receptor. Description: Antagonist activity at glucocorticoid receptor in rat H4IIEC3 cells assessed as glucocorticoid-induced TAT activity. Format: cell-based. In a few lines:
as §1

Data set [20] has as its target T4, hERG (KCNH2). Description: Inhibition of human ERG at 10 uM by patch clamp technique.
Data set [21] concerns the target T2, Glucocorticoid receptor. Description: Antagonist activity at glucocorticoid receptor in human HepG2 cells assessed as inhibition of glucocorticoid-induced TAT activity after 24 hrs. The format is cell-based.
Data set [22] has as its target T1, Glucocorticoid receptor (Rattus norvegicus). The data set is described as §4. The format is cell-based. As to conditions: Hepatocyte. The essentials:
as §1

Activity calls are given as the source filed them. The rule behind the calls is not given here.

T4 sequence (Q12809 whole entry): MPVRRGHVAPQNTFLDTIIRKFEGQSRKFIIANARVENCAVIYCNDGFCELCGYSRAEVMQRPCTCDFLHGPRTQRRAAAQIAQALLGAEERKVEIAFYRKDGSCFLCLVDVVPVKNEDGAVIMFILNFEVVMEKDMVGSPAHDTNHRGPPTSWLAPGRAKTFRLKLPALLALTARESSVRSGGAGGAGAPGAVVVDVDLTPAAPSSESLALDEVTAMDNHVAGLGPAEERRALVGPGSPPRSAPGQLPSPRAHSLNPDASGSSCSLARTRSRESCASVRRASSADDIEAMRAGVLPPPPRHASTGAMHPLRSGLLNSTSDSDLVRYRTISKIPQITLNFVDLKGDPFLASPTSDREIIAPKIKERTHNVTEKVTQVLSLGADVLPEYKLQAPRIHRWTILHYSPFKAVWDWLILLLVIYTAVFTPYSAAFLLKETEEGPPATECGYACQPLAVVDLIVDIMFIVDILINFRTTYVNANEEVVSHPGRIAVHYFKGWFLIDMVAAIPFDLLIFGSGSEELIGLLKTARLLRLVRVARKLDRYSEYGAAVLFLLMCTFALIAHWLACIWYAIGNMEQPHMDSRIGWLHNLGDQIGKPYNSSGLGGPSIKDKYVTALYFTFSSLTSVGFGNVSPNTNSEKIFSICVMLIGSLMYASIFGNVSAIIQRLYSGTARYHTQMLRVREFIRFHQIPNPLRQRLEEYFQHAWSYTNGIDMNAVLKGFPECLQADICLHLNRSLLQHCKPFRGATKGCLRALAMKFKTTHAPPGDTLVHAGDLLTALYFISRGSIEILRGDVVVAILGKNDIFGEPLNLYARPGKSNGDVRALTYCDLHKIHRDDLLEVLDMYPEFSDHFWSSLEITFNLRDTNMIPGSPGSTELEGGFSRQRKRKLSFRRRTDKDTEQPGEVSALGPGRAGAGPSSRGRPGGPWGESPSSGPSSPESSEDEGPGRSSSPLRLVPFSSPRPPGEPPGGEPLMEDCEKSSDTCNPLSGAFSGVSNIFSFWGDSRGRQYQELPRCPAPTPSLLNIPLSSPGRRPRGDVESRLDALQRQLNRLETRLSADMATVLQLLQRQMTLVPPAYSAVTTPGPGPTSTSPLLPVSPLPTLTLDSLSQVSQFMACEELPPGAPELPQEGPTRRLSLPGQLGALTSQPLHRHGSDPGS
Sequence of Voltage-gated inwardly rectifying potassium channel KCNH2 (Q12809 whole entry): as above

On to `O=C(c1ccccn1)[C@]12Cc3cnn(-c4ccc(F)cc4)c3C=C1CCN(S(=O)(=O)c1ccc(C(F)(F)F)cc1)C2` [DAZUCORILANT], for which the Imax in data set [1] was determined as 62%; in [11], 100%. The Ki in data set [2] was found to be 100 nM; in [5] it was 0.16 nM; in [12], 13 nM; in data set [14] it was 765 nM. The outcome in data set [3] was inactive. Further, the EC50 in data set [4] came out at 280 nM; in [7], 1600 nM. The molecule further displayed a bioavailability in data set [6] of 31%. Also, the result in data set [8] and in data set [15] was Active. This molecule registered an IC50 in [9] of 5000 nM. In [10], this molecule came in with a clearance of 11 mL/min/kg. The molecule also yielded a Cmax in [13] of 375 ng/mL. The Emax was 110% in data set [16] and 51% in data set [17].

Turning to `O=C(c1ccccn1)[C@]12Cc3cnn(-c4ccc(F)cc4)c3C=C1CCN(S(=O)(=O)c1ccc(Cl)c(Cl)c1)C2`, 1 µM produced 7% inhibition in [18]. The result in [3] and in [8] was Active. The Ki was 0.64 nM in [5], 8.5 nM in data set [19], 14 nM in data set [21] and 150 nM in data set [12]. The same molecule came in with an IC50 in data set [9] greater than 10000 nM. The same molecule gave an inhibition at 10 µM in [20] of 16%. The Efficacy in data set [22] was 74%. The same molecule came in with a Cmax in data set [13] of 437 ng/mL.

A word on the Ki: it is a measure of affinity in units of concentration, obtained from inhibition or displacement. As usually defined, the EC50 is the concentration at which the effect is half-maximal. In general, bioavailability refers to dose-corrected exposure relative to a reference, in per cent. As a reminder, the IC50 is the point on the concentration scale where inhibition reaches its midpoint. What is called clearance is a measure of how efficiently the substance is removed, as volume per time. Broadly, the Cmax is the highest concentration seen after dosing. The Emax is the maximal effect, on the per cent scale that the assay sets. A word on the inhibition: it is the share of the control response that was lost under treatment.

For the origin of these results see ChEMBL document CHEMBL3734698, “1H-Pyrazolo[3,4-g]hexahydro-isoquinolines as potent GR antagonists with reduced hERG inhibition and an improved pharmacokinetic profile” (Bioorg Med Chem Lett, 2015).
